Experimental data gathered from unrelated publications.
Lines come from different studies, so protocols differ.

O=C(N/N=C/c1ccc([N+](=O)[O-])o1)c1cn(Cc2ccccc2)c2ccc([N+](=O)[O-])cc2c1=O — EC50 (Trypanosoma brucei; parasite growth; resazurin; 72 h): 0.37 µM
Cc1cc(C)c(C#N)c(SCC(=O)c2ccc(F)cc2)n1 — EC50 (Trypanosoma brucei; parasite growth; resazurin): 42.6 µM
Cc1ccc(Cn2cc(C(=O)NN)c(=O)c3cc(Oc4ccccc4)ccc32)cc1 — EC50 (Trypanosoma brucei; parasite growth; resazurin; 72 h): 0.46 µM
CC(C)(C)OC(=O)N[C@@H]1CCN(c2cc(C(=O)NCC(=O)O)ccc2NC(=O)c2cc(Br)c(Br)[nH]2)C1 — MIC (Enterococcus faecium; microbial growth; broth dilution; ATCC35667): > 32 µg/mL
COc1ccc2c(c1)c(=O)c(C(=O)NN)cn2Cc1ccccc1 — EC50 (Trypanosoma brucei; parasite growth; resazurin; 72 h): > 4 µM
Cc1cc(C)c(C#N)c(SCc2ccccc2)n1 — EC50 (Trypanosoma brucei; parasite growth; resazurin; RHODESIENSE): > 64 µM
Cc1[nH]c(C(=O)Nc2ccc(C(=O)NCC(=O)O)cc2N2CC[C@H](NC(=O)OC(C)(C)C)C2)c(Cl)c1Cl — MIC (Enterococcus faecium; microbial growth; broth dilution; ATCC35667): > 32 µg/mL
N=C(N)c1ccc(OCCCCCOc2ccc(C(=N)N)cc2)cc1 — EC50 (Trypanosoma brucei; parasite growth; SYBR Green): 0.016 µM
COc1cccc(C(=O)C[S+]([O-])c2nc(C)cc(C)c2C#N)c1 (stereo not shown) — EC50 (Trypanosoma brucei; parasite growth; resazurin): 25.4 µM
Cl.O=C(O)CNC(=O)c1ccc(NC(=O)c2cc(Br)c(Br)[nH]2)c(N2CCNCC2)c1 — MIC (Enterococcus faecium; microbial growth; broth dilution; ATCC35667): > 32 µg/mL
Cc1ccc(Cn2cc(C(=O)N/N=C/c3ccc([N+](=O)[O-])o3)c(=O)c3cc([N+](=O)[O-])ccc32)cc1 — EC50 (Trypanosoma brucei; parasite growth; resazurin; 72 h): > 4 µM
Cc1cc(C)c(C#N)c(SCC(=O)c2ccc(Cl)cc2)n1 — EC50 (Trypanosoma brucei; parasite growth; resazurin; RHODESIENSE): 30.2 µM
COc1cc(NC(=O)c2ccc(C(F)(F)F)cc2C(F)(F)F)ccc1S(N)(=O)=O — IC50 (Trypanosoma brucei; parasite growth; MTS): > 100 µM
Cc1cc(C)c(C(N)=O)c(SCC(=O)c2ccc(Cl)cc2Cl)n1 — EC50 (Trypanosoma brucei; parasite growth; resazurin): > 64 µM
Cc1ccc(Cn2cc(C(=O)N/N=C/c3ccc([N+](=O)[O-])o3)c(=O)c3cc(Cl)c(Cl)cc32)cc1 — EC50 (Trypanosoma brucei; parasite growth; resazurin; 72 h): 1.02 µM
Cl.N[C@H]1CCN(c2cc(C(=O)NCC(=O)O)ccc2NC(=O)c2cc(Br)c(Br)[nH]2)C1 — MIC (Enterococcus faecium; microbial growth; broth dilution; ATCC35667): > 32 µg/mL
